Source: ChEMBL document CHEMBL3822400, “New structure-activity relationships of N-acetamide substituted pyrazolopyrimidines as pharmacological ligands of TSPO” (Bioorg Med Chem Lett, 2016)

Experiments:
[1] = Fraction unbound in human plasma after 4.5 hrs by rapid equilibrium dialysis method; assay type: ADME, cell-free
Method in brief: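 Equilibrium dialysis of plasma against buffer. After dialysis, the buffer and plasma fractions were extracted and analysed by standard LC-MS to quantify the compound.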

[2] = Lipophilicity, log P of the compound at pH 7.5 by HPLC method; assay type: physicochemical; details: buffer
Translocator protein = Translocator protein (Rattus norvegicus, UniProt P16257); assay: Displacement of [3H]-PK11195 from TSPO in rat C6 cell lysate after 2 hrs by liquid scintillation counting; assay type: cell-free
Translocator protein, sequence (P16257 whole entry, looked up): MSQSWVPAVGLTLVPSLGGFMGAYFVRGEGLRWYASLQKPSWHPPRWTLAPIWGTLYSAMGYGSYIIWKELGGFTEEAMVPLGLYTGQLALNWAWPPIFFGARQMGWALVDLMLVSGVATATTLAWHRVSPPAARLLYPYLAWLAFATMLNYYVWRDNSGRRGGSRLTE

Row | Fu [1] [%] | logP [2] | Ki (Translocator protein) [nM] | SMILES
1 | 1.1 | – | – | CCc1cc(CC)n2nc(-c3ccc(OC)cc3)c(CC(=O)N(CC)CC)c2n1
2 | 0.6 | 3.27 | 0.28 | CCc1cc(CC)n2nc(-c3ccc(OC)cc3)c(CC(=O)N(CC)c3ccccc3)c2n1
3 | – | 3.75 | 14.4 | CCc1cc(CC)n2nc(-c3ccc(OC)cc3)c(CC(=O)N(C(C)CC)C(C)CC)c2n1 (stereo not drawn)
4 | – | 2.47 | 37.6 | CCc1cc(CC)n2nc(-c3ccc(OC)cc3)c(CC(=O)N(C)C)c2n1
5 | – | 3.32 | 59.1 | CCc1cc(CC)n2nc(-c3ccc(OC)cc3)c(CC(=O)N(CC)C(C)(C)C)c2n1
6 | 0.7 | 3.35 | 5.57 | CCCN(CCC)C(=O)Cc1c(-c2ccc(OC)cc2)nn2c(CC)cc(CC)nc12
7 | – | 2.96 | 49.2 | CCc1cc(CC)n2nc(-c3ccc(OC)cc3)c(CC(=O)N3CCCCC3)c2n1
8 | – | 3.26 | 20 | CCc1cc(CC)n2nc(-c3ccc(OC)cc3)c(CC(=O)N(C(C)C)C(C)C)c2n1
9 | – | 3.77 | 13.2 | CCc1cc(CC)n2nc(-c3ccc(OC)cc3)c(CC(=O)N(CC(C)C)CC(C)C)c2n1
10 | – | 4.29 | 2.17 | CCCCCN(CCCCC)C(=O)Cc1c(-c2ccc(OC)cc2)nn2c(CC)cc(CC)nc12
11 | 0.3 | 3.81 | 7.34 | CCCCN(CCCC)C(=O)Cc1c(-c2ccc(OC)cc2)nn2c(CC)cc(CC)nc12
12 | – | 4.78 | 18.6 | CCCCCCN(CCCCCC)C(=O)Cc1c(-c2ccc(OC)cc2)nn2c(CC)cc(CC)nc12
13 | – | 2.58 | 87.8 | CCc1cc(CC)n2nc(-c3ccc(OC)cc3)c(CC(=O)N3CCC3)c2n1
14 | 1.3 | 3.13 | 94.8 | CCc1cc(CC)n2nc(-c3ccc(OC)cc3)c(CC(=O)N(C)C(C)(C)C)c2n1
15 | 1.1 | 3.11 | 6.44 | CCc1cc(CC)n2nc(-c3ccc(OC)cc3)c(CC(=O)N(C)c3ccccc3)c2n1
16 | – | 2.72 | 127 | CCc1cc(CC)n2nc(-c3ccc(OC)cc3)c(CC(=O)N3CCCC3)c2n1
17 | – | 3.73 | 397 | CCc1cc(CC)n2nc(-c3ccc(OC)cc3)c(CC(=O)N(Cc3ccccc3)Cc3ccccc3)c2n1
